The results in this text go back to article PMC11248911 (RSC Advances, 2024).

The subject of experiment [1] is MCF-7 human cancer cell line. The experiment can be described thus: In vitro antiproliferative activity, LDH release assay, MCF-7. Format: cell-based. Conditions: for IC50: Homo sapiens. A digest of the protocol:
(§1)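 Cells were grown in RPMI-1640 with 10% heat-inactivated FBS and penicillin/streptomycin at 37 °C, 5% CO2. Seeded at 2 × 10^5 cells per well, grown 18 h, then treated with a concentration series for 48 h. LDH in supernatant and in 6% Triton X-100 lysate was read kinetically for 1 min at 340 nm, using pH 7.5 phosphate buffer with 4.6 mM pyruvate and β-NADH. Release was taken as % of total; IC50 by probit, thrice in triplicate.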
On the technique in general: Release of lactate dehydrogenase indicates damage to the cell membrane.

Experiment [2] has as its system normal human skin fibroblast (BJ-1) cell line. The experiment can be described thus: In vitro antiproliferative activity, LDH release assay, BJ-1 normal cells. Format: cell-based. Conditions: 48 h, read-out: BJ-1 IC50. A digest of the protocol:
as §1

For the next experiment, the target named is aminopeptidase N (APN) (Homo sapiens, UniProt P15144). The experiment can be described thus: In vitro APN inhibition assay. It counts as biochemical. The method in brief: (§2)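 Enzyme activity kits were run per manufacturer's instructions. Experiments were done in triplicate (n = 3) and reported as mean ± SD. IC50s were derived by probit analysis.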
A further experiment relates to VEGFR2. Format: biochemical, human. The note with it: biomarker for angiogenesis.
Another experiment deals with MMP9. The experiment can be described thus: In vitro MMP9 inhibition assay. Conditions: biomarker for invasion. It counts as biochemical, human. The method in brief: as §2
For experiment [3], the system named is MCF-7 cells. The experiment can be described thus: Wound healing. Conditions: control cells 97.03%. Format: cell-based, human.
Experiment [4] has as its system MCF-7 cells. The experiment can be described thus: Cell cycle analysis by flow cytometry. It counts as cell-based, human. The note with it: MCF-7, 48 h. A general note: In flow cytometry, cells or beads pass a laser one at a time.
For experiment [5], the system named is MCF-7 cells. The experiment can be described thus: Apoptosis assay, Annexin-V/FITC and PI flow cytometry. Format: cell-based, human. Conditions: MCF-7, 48 h.
The mark [6] stands for this setting: MCF7, 48 h, read-out: MCF-7 IC50.
Where [7] appears, read: MCF7, read-out: MCF-7 Experimental activity (pIC50) (converted).

Where two headings read alike, the source gives them in different places.

Sequence of aminopeptidase N (APN) (P15144 whole entry): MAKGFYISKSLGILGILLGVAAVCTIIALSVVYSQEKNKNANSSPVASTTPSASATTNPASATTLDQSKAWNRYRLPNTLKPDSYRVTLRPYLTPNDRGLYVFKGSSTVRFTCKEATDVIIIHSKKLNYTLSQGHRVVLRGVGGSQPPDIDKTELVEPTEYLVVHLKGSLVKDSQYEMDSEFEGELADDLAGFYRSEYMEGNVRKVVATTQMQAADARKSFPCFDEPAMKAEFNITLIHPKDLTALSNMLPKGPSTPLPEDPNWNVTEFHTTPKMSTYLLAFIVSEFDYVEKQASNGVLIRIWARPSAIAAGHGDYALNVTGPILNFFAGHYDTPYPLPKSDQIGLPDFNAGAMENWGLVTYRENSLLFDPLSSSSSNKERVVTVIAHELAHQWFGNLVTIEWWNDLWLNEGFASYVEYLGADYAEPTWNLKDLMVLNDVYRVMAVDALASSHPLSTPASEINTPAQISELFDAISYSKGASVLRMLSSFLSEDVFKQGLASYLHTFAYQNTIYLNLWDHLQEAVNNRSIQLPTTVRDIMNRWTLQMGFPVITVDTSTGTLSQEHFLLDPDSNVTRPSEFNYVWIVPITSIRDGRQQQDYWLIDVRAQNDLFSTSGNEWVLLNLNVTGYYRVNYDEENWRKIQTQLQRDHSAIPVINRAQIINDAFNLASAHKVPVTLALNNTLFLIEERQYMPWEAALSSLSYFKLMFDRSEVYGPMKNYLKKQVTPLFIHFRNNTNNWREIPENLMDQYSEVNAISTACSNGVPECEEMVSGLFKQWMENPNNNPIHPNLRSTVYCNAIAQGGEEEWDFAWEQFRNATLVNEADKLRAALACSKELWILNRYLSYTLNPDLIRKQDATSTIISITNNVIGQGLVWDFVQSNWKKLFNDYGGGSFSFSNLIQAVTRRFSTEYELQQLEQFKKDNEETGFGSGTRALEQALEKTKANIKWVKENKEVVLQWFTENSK

As to `COc1ccc(C=C2SC(N3N=C(C)CC3c3ccccc3)=NC2=O)cc1` (stereo not shown) [Compound 17, 5-(4-Methoxybenzylidene)-2-(4,5-dihydro-3-methyl-5-phenylpyrazol-1-yl)thiazol-4(5H)-one], the IC50 in experiment [1] (setting [6]) was 7 ± 0.3 µM; in experiment [1] (setting [7]), 7 µM.

With `CC1=NN(c2nc(-c3ccccc3)cs2)C(c2ccccc2)C1` (stereo not shown) [Compound 10, 4,5-Dihydro-3-methyl-5-phenyl-1-(4-phenylthiazol-2-yl)-1H-pyrazole], the IC50 in experiment [1] (setting [6]) was 7.6 ± 0.3 µM; in experiment [1] (setting [7]) it was 7.6 µM.

Turning to `CC1=NN(C(=S)Nc2ccccc2)C(c2ccccc2)C1` (stereo not shown) [Compound 8, 4,5-Dihydro-3-methyl-N,5-diphenylpyrazole-1-carbothioamide], the “selectivity index (SI)” value in experiment [1] (BJ-1 versus MCF-7) stood at 4.7. The IC50 in experiment [1] (setting [6]) is 6.2 ± 0.2 µM; in experiment [1] (setting [7]), 6.2 µM; in experiment [2], 29.1 ± 2.3 µM; against aminopeptidase N (APN), 15.8 µM. In addition, the “VEGFR2 inhibition pIC50” value with VEGFR2 turned out to be 6.7. Further, the “MMP9 inhibition pIC50” value with MMP9 was 6.4. In addition, the “percentage closure of the wound gap” value in the experiment on MCF-7 cells [3] came out at 57.77%. The “cell population in S phase” value in the experiment on MCF-7 cells [4] (control 24.79%) is recorded as 23.02%. For the same compound, the “cell population in G0/G1 phase” value in the experiment with MCF-7 cells [4] (control 65.02%) came to 72.11%. The same compound yielded a late apoptosis in the experiment with MCF-7 cells [5] (control 0.15%) of 17.11%. Besides, in the experiment with MCF-7 cells [5] (control 0.37%), the early apoptosis came out at 11.52%. Further, in the experiment with MCF-7 cells [5] (control 1.95%), the “total MCF-7 cell death” value turned out to be 32.91%.

For the compound `CC1=NN(C(=S)NCc2ccccc2)C(c2ccccc2)C1` (stereo not shown) [Compound 9, N-Benzyl-4,5-dihydro-3-methyl-5-phenylpyrazole-1-carbothioamide], the IC50 was 7 ± 0.3 µM in experiment [1] (setting [6]) and 7 µM in experiment [1] (setting [7]).

Consider `COc1ccc(-c2csc(N3N=C(C)CC3c3ccccc3)n2)cc1` (stereo not shown) [Compound 12, 4,5-Dihydro-1-(4-(4-methoxyphenyl)thiazol-2-yl)-3-methyl-5-phenyl-1H-pyrazole], for which the IC50 was 7.1 ± 0.2 µM in experiment [1] (setting [6]) and 7.1 µM in experiment [1] (setting [7]).

Take `CC1=NN(c2ccccc2Cl)C(c2ccccc2)C1` (stereo not shown) [Compound 3, 1-(2-Chlorophenyl)-4,5-dihydro-3-methyl-5-phenyl-1H-pyrazole]: the figures for the IC50 in experiment [1] (setting [6]) and in experiment [1] (setting [7]) were 8.8 ± 0.5 µM and 8.8 µM, respectively.

On to `O=c1c(O)c(-c2ccc(O)c(O)c2)oc2cc(O)cc(O)c12` [quercetin, reference compound], for which the “MMP9 inhibition pIC50” value in the experiment on MMP9 is reported as 6.7.

Turning to `CC1=NN(C2=NC(=O)C(=Cc3ccc(Cl)cc3Cl)S2)C(c2ccccc2)C1` (stereo not shown) [Compound 18, 5-(2,4-Dichlorobenzylidene)-2-(4,5-dihydro-3-methyl-5-phenylpyrazol-1-yl)thiazol-4(5H)-one], the IC50 in experiment [1] (setting [6]) was 6.9 ± 0.2 µM; in experiment [1] (setting [7]), 6.9 µM.

In the case of `COc1cccc2c1C(=O)c1c(O)c3c(c(O)c1C2=O)C[C@@](O)(C(=O)CO)C[C@@H]3O[C@H]1C[C@H](N)[C@H](O)[C@H](C)O1` [Doxorubicin, reference compound], the values for the IC50 in experiment [1] (setting [6]) and in experiment [2] were 4.9 ± 0.3 µM and 12.9 ± 1.3 µM, respectively.

As to `CCNC(=S)N1N=C(C)CC1c1ccccc1` (stereo not shown) [Compound 7, N-Ethyl-4,5-dihydro-3-methyl-5-phenylpyrazole-1-carbothioamide], the values for the IC50 in experiment [1] (setting [6]), in experiment [1] (setting [7]) and in experiment [2] were 5.8 ± 0.2 µM, 5.8 µM and 18.7 ± 1.5 µM, respectively.

As for `CNC(=S)N1N=C(C)CC1c1ccccc1` (stereo not shown) [Compound 6, 4,5-Dihydro-N,3-dimethyl-5-phenylpyrazole-1-carbothioamide], the figures for the IC50 in experiment [1] (setting [6]), in experiment [1] (setting [7]) and in experiment [2] were 6.4 ± 0.3 µM, 6.4 µM and 18.2 ± 1.5 µM, respectively.

With `CC1=NN(c2nc(-c3ccc(F)cc3)cs2)C(c2ccccc2)C1` (stereo not shown) [Compound 11, 1-(4-(4-Fluorophenyl)thiazol-2-yl)-4,5-dihydro-3-methyl-5-phenyl-1H-pyrazole], the figures for the IC50 in experiment [1] (setting [6]) and in experiment [1] (setting [7]) were 6.9 ± 0.2 µM and 6.9 µM, respectively.

`CC1=NN(C2=NC(=O)C(=Cc3ccc(F)cc3)S2)C(c2ccccc2)C1` (stereo not shown) [Compound 16, 5-(4-Fluorobenzylidene)-2-(4,5-dihydro-3-methyl-5-phenylpyrazol-1-yl)thiazol-4(5H)-one]: the IC50 in experiment [1] (setting [6]) is 6.6 ± 0.2 µM; in experiment [1] (setting [7]), 6.6 µM.

`CC1=NN(c2nc(-c3ccc(Cl)cc3Cl)cs2)C(c2ccccc2)C1` (stereo not shown) [Compound 13, 1-(4-(2,4-Dichlorophenyl)thiazol-2-yl)-4,5-dihydro-3-methyl-5-phenyl-1H-pyrazole]: the IC50 was 6.7 ± 0.2 µM in experiment [1] (setting [6]) and 6.7 µM in experiment [1] (setting [7]).

Take `CC1=NN(c2c(Cl)cc(Cl)cc2Cl)C(c2ccccc2)C1` (stereo not shown) [Compound 4, 1-(2,4,6-Trichlorophenyl)-4,5-dihydro-3-methyl-5-phenyl-1H-pyrazole]: the IC50 in experiment [1] (setting [6]) was 8.1 ± 0.5 µM; in experiment [1] (setting [7]), 8.1 µM.

Take `CC1=NN(C2=NC(=O)C(C)S2)C(c2ccccc2)C1` (stereo not shown) [Compound 15, 2-(4,5-Dihydro-3-methyl-5-phenylpyrazol-1-yl)-5-methylthiazol-4(5H)-one]: the IC50 in experiment [1] (setting [6]) was 8.6 ± 0.3 µM; in experiment [1] (setting [7]), 8.6 µM.

As for `COc1ccc(C=C2SC(N3N=C(C)CC3c3ccccc3)=NC2=O)cc1OC` (stereo not shown) [Compound 19, 5-(3,4-Dimethoxybenzylidene)-2-(4,5-dihydro-3-methyl-5-phenylpyrazol-1-yl)thiazol-4(5H)-one], the IC50 was 7.5 ± 0.2 µM in experiment [1] (setting [6]) and 7.5 µM in experiment [1] (setting [7]).
